Source: ChEMBL document CHEMBL3272281, “Synthesis and structure-activity relationship studies of cytotoxic epoxide derivatives of 7-oxabicyclo[2.2.1]heptane” (J Med Chem, 1977)
≈ marks a conversion by molar mass, not a printed value. Calls of active or inactive are those of the source.

Key:
[1] = system: Mus musculus; test: Toxicity in BDF1 mouse allografted with mouse L1210 cells at 200 mg/kg; assay type: organism-based; parameters: dose 200 mg/kg; conditions: in vivo
Summary of the method: (§1)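 Toxicity was recorded as lethality to BDF1 mice during the in vivo L1210 lymphoid leukemia screen. Compounds were given at 12.5, 50, 200 or 400 mg/kg.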

[2] = system: Mus musculus; test: Toxicity in BDF1 mouse allografted with mouse L1210 cells at 50 mg/kg; assay type: organism-based; parameters: dose 50 mg/kg; conditions: in vivo; summary of the method: as §1
[3] = Cytotoxicity against human 9KB cells; assay type: functional; conditions: read-out: ED50 (the source's name)
Summary of the method: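 9KB cell culture assay run under the National Cancer Institute programme with compounds supplied in DMF solution. Values are ED50 in μg/ml, and ≤4 μg/ml is taken as the significance criterion.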

[4] = system: Mus musculus; test: Toxicity in BDF1 mouse allografted with mouse L1210 cells at 400 mg/kg; assay type: organism-based; parameters: dose 400 mg/kg; conditions: in vivo; summary of the method: as §1
[5] = system: L1210; test: Antitumor activity against mouse L1210 cells allografted in BDF1 mouse; assay type: functional
[6] = system: Mus musculus; test: Toxicity in BDF1 mouse allografted with mouse L1210 cells at 12.5 mg/kg; assay type: organism-based; parameters: dose 12.5 mg/kg; conditions: in vivo; summary of the method: as §1

Structure (SMILES) | Activity [1] | Activity [2] | EC50 [3] [µg/mL] | Activity [4] | Activity [5] | Activity [6]
COC(=O)C1=C(C(=O)OC)C2(C)C=CC1O2 (stereo not given) | Toxic | Toxic | 3 (≈ 13.4 µM) | Toxic | inactive | Non-toxic
C1CC2CC1C1OC21 (stereo not given) | Non-toxic | – | 100 (≈ 908 µM) | Non-toxic | inactive | –
COC(=O)C1=C(C(=O)OC)[C@H]2O[C@H]1[C@@H]1O[C@@H]12 | Toxic | Toxic | 1.5 (≈ 6.63 µM) | Toxic | inactive | Non-toxic
COC(=O)[C@@H]1[C@H](C(=O)OC)[C@@H]2C=C[C@@H]1O2 | Non-toxic | – | 100 (≈ 471 µM) | Non-toxic | inactive | –
COC(=O)C1=C(C(=O)OC)C2CCC1C2 | Non-toxic | – | 100 (≈ 476 µM) | Non-toxic | inactive | –
COC(=O)C1=C(C(=O)OC)[C@H]2C[C@H]1[C@@H]1O[C@@H]12 | Non-toxic | – | 22 (≈ 98.1 µM) | Toxic | inactive | –
COC(=O)C1CC2OC2C(C)C1C(=O)OC (stereo not given) | Non-toxic | – | 100 (≈ 438 µM) | Non-toxic | inactive | –
COC(=O)C1=C(C(=O)OC)C2C=CC1C2 | Non-toxic | – | 100 (≈ 480 µM) | Non-toxic | inactive | –
COC(=O)C1=C(C(=O)OC)C2CCC1O2 | Non-toxic | – | 22 (≈ 104 µM) | Non-toxic | inactive | –
C1OCC2OC12 (stereo not given) | Non-toxic | – | 100 (≈ 1160 µM) | Non-toxic | inactive | –
COC(=O)[C@@H]1[C@H]2C[C@@H]([C@@H]3O[C@H]23)[C@@H]1C(=O)OC | Non-toxic | – | 100 (≈ 442 µM) | Non-toxic | inactive | –
COC(=O)C1CC=CC(C)C1C(=O)OC (stereo not given) | Non-toxic | – | 48 (≈ 226 µM) | Non-toxic | inactive | –
COC(=O)[C@@H]1[C@H](C(=O)OC)[C@@H]2C=C[C@@H]1C2 | Non-toxic | – | 100 (≈ 476 µM) | Non-toxic | inactive | –
C1=CCC2OC2C1 (stereo not given) | Non-toxic | – | 130 (≈ 1350 µM) | Toxic | inactive | –
COC(=O)C1=C(C(=O)OC)[C@@]2(C)O[C@H]1[C@@H]1O[C@@H]12 | Toxic | Toxic | 3 (≈ 12.5 µM) | Toxic | inactive | Non-toxic
COC(=O)[C@@H]1[C@H]2O[C@@H]([C@H]3O[C@H]32)[C@@H]1C(=O)OC | Non-toxic | – | 100 (≈ 438 µM) | Non-toxic | inactive | –
